Assay results taken from ChEMBL document CHEMBL1136225, “Selective 3-amino-2-pyridinone acetamide thrombin inhibitors incorporating weakly basic partially saturated heterobicyclic P1-arginine mimetics” (Bioorg Med Chem Lett, 2003).

biological target: T1, Serine protease 1 (Bos taurus, UniProt P00760); assay: Inhibitory activity against Trypsin; Inactive
T1 sequence (P00760 whole entry): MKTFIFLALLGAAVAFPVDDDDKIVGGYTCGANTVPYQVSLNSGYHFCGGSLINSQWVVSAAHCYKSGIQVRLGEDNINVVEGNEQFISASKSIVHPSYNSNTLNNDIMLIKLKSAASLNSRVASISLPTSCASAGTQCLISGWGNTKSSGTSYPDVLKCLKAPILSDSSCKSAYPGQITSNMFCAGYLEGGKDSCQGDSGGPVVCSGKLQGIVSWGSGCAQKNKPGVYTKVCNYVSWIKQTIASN
Outline: (§1)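 Amidolytic enzyme assays with chromogenic substrates for thrombin, trypsin and factor Xa; Ki derived from IC50 by Cheng–Prusoff, or from reaction velocity equations with and without inhibitor using the relevant Km.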

| Ki [µM] | SMILES |
| --- | --- |
| 640 | Cc1ccc(NS(=O)(=O)Cc2ccccc2)c(=O)n1CC(=O)NCC1CCc2nc(N)ncc2C1 (stereo unspecified) |

biological target: Prothrombin (Homo sapiens, UniProt P00734); assay: Inhibitory activity against thrombin; outline: as §1

| Ki [µM] | SMILES |
| --- | --- |
| 6.9 | Cc1ccc(NS(=O)(=O)Cc2ccccc2)c(=O)n1CC(=O)NCC1CCc2nc(N)ncc2C1 (stereo unspecified) |
| 11.8 | Cc1ccc(NS(=O)(=O)Cc2ccccc2)c(=O)n1CC(=O)NCC1CCc2nn(C)cc2C1 (stereo unspecified) |
| 0.0087 | Cc1ccc(NS(=O)(=O)Cc2ccccc2)c(=O)n1CC(=O)NCc1ccc2[nH]ncc2c1 |
| 2.5 | Cc1ccc(NS(=O)(=O)Cc2ccccc2)c(=O)n1CC(=O)NCC1CCc2nc(N)sc2C1 (stereo unspecified) |
| 0.17 | Cc1ccc(NS(=O)(=O)Cc2ccccc2)c(=O)n1CC(=O)NCC1CCc2n[nH]cc2C1 (stereo unspecified) |

species: Homo sapiens; assay: Concentration required to double the thrombin time in human plasma; type: functional
Outline: (§2)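 Standard clotting assays (APTT, PT and TT) run in human plasma; value is the inhibitor concentration required to double each clotting time.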

| SMILES | Concentration [µM] |
| --- | --- |
| Cc1ccc(NS(=O)(=O)Cc2ccccc2)c(=O)n1CC(=O)NCC1CCc2nc(N)ncc2C1 (stereo unspecified) | 84 |
| Cc1ccc(NS(=O)(=O)Cc2ccccc2)c(=O)n1CC(=O)NC1CCc2n[nH]cc2C1 (stereo unspecified) | 105 |
| Cc1ccc(NS(=O)(=O)Cc2ccccc2)c(=O)n1CC(=O)NC1CCc2nn(C)cc2C1 (stereo unspecified) | 375 |
| Cc1ccc(NS(=O)(=O)Cc2ccccc2)c(=O)n1CC(=O)NCC1CCc2nn(C)cc2C1 (stereo unspecified) | 105 |
| Cc1ccc(NS(=O)(=O)Cc2ccccc2)c(=O)n1CC(=O)NCC1CCc2nc(N)sc2C1 (stereo unspecified) | 44 |
| Cc1ccc(NS(=O)(=O)Cc2ccccc2)c(=O)n1CC(=O)NCC1CCc2n[nH]cc2C1 (stereo unspecified) | 5.2 |

species: Homo sapiens; assay: Concentration required to double the prothrombin time in human plasma; type: functional; outline: as §2

| SMILES | Concentration [µM] |
| --- | --- |
| Cc1ccc(NS(=O)(=O)Cc2ccccc2)c(=O)n1CC(=O)NCC1CCc2nc(N)ncc2C1 (stereo unspecified) | > 400 |
| Cc1ccc(NS(=O)(=O)Cc2ccccc2)c(=O)n1CC(=O)NC1CCc2n[nH]cc2C1 (stereo unspecified) | > 400 |
| Cc1ccc(NS(=O)(=O)Cc2ccccc2)c(=O)n1CC(=O)NC1CCc2nn(C)cc2C1 (stereo unspecified) | > 400 |
| Cc1ccc(NS(=O)(=O)Cc2ccccc2)c(=O)n1CC(=O)NCC1CCc2nn(C)cc2C1 (stereo unspecified) | > 400 |
| Cc1ccc(NS(=O)(=O)Cc2ccccc2)c(=O)n1CC(=O)NCC1CCc2nc(N)sc2C1 (stereo unspecified) | 334 |
| Cc1ccc(NS(=O)(=O)Cc2ccccc2)c(=O)n1CC(=O)NCC1CCc2n[nH]cc2C1 (stereo unspecified) | 30.6 |

biological target: T1, Serine protease 1; assay: Inhibitory activity was evaluated against Trypsin; Inactive; outline: as §1

| Ki | SMILES |
| --- | --- |
| Not Active | Cc1ccc(NS(=O)(=O)Cc2ccccc2)c(=O)n1CC(=O)NCC1CCc2n[nH]cc2C1 (stereo unspecified) |

species: Homo sapiens; assay: Concentration required to double the activated partial thromboplastin time in human plasma; type: functional; outline: as §2

| SMILES | Concentration [µM] |
| --- | --- |
| Cc1ccc(NS(=O)(=O)Cc2ccccc2)c(=O)n1CC(=O)NCC1CCc2nc(N)ncc2C1 (stereo unspecified) | 219 |
| Cc1ccc(NS(=O)(=O)Cc2ccccc2)c(=O)n1CC(=O)NC1CCc2n[nH]cc2C1 (stereo unspecified) | 272 |
| Cc1ccc(NS(=O)(=O)Cc2ccccc2)c(=O)n1CC(=O)NC1CCc2nn(C)cc2C1 (stereo unspecified) | > 200 |
| Cc1ccc(NS(=O)(=O)Cc2ccccc2)c(=O)n1CC(=O)NCC1CCc2nn(C)cc2C1 (stereo unspecified) | 318 |
| Cc1ccc(NS(=O)(=O)Cc2ccccc2)c(=O)n1CC(=O)NCC1CCc2nc(N)sc2C1 (stereo unspecified) | 121 |
| Cc1ccc(NS(=O)(=O)Cc2ccccc2)c(=O)n1CC(=O)NCC1CCc2n[nH]cc2C1 (stereo unspecified) | 20.5 |

biological target: Coagulation factor X (Homo sapiens, UniProt P00742); assay: Inhibitory activity against coagulation factor X; outline: as §1
Sequence (P00742 41-179 limits assumed): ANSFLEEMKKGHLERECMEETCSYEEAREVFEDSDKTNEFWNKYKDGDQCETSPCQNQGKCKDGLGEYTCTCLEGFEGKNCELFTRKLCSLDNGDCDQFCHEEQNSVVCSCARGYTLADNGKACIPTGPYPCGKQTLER
Sequence (P00742 235-488 limits assumed): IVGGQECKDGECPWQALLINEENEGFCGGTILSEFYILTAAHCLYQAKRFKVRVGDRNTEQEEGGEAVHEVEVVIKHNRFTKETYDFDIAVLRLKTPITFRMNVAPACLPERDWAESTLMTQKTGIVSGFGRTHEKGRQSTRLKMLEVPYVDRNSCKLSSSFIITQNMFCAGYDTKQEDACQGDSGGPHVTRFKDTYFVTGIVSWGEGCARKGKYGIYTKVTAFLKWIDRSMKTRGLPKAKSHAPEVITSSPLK

| Ki [µM] | SMILES |
| --- | --- |
| 87.3 | Cc1ccc(NS(=O)(=O)Cc2ccccc2)c(=O)n1CC(=O)NCC1CCc2nc(N)ncc2C1 (stereo unspecified) |
| 99 | Cc1ccc(NS(=O)(=O)Cc2ccccc2)c(=O)n1CC(=O)NC1CCc2n[nH]cc2C1 (stereo unspecified) |
| 90.2 | Cc1ccc(NS(=O)(=O)Cc2ccccc2)c(=O)n1CC(=O)NC1CCc2nn(C)cc2C1 (stereo unspecified) |
| 95 | Cc1ccc(NS(=O)(=O)Cc2ccccc2)c(=O)n1CC(=O)NCC1CCc2nn(C)cc2C1 (stereo unspecified) |
| 106 | Cc1ccc(NS(=O)(=O)Cc2ccccc2)c(=O)n1CC(=O)NCC1CCc2nc(N)sc2C1 (stereo unspecified) |
| 103 | Cc1ccc(NS(=O)(=O)Cc2ccccc2)c(=O)n1CC(=O)NCC1CCc2n[nH]cc2C1 (stereo unspecified) |

tested on: not listed separately; assay: pKa value was determined; type: physicochemical; call rule not given here

| pKa | SMILES |
| --- | --- |
| 6.1 | Cc1ccc(NS(=O)(=O)Cc2ccccc2)c(=O)n1CC(=O)NC1CCc2nc(N)sc2C1 (stereo unspecified) |
| 3.7 | Cc1ccc(NS(=O)(=O)Cc2ccccc2)c(=O)n1CC(=O)NC1CCc2n[nH]cc2C1 (stereo unspecified) |
| 3.2 | Cc1ccc(NS(=O)(=O)Cc2ccccc2)c(=O)n1CC(=O)NC1CCc2nn(C)cc2C1 (stereo unspecified) |
| 3.6 | Cc1ccc(NS(=O)(=O)Cc2ccccc2)c(=O)n1CC(=O)NCC1CCc2nn(C)cc2C1 (stereo unspecified) |
| 4 | Cc1ccc(NS(=O)(=O)Cc2ccccc2)c(=O)n1CC(=O)NCC1CCc2n[nH]cc2C1 (stereo unspecified) |

biological target: T2, Serine protease 1 (Bos taurus) (UniProt P00760); assay: Selectivity for inhibition of thrombin to that of trypsin
T2 sequence (whole entry): T1 sequence (P00760 whole entry)
Outline: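 Selectivity expressed as Ki(trypsin)/Ki(thrombin), with both Ki values from chromogenic-substrate amidolytic assays.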

| Selectivity | SMILES |
| --- | --- |
| 93 | Cc1ccc(NS(=O)(=O)Cc2ccccc2)c(=O)n1CC(=O)NC1CCc2n[nH]cc2C1 (stereo unspecified) |
| 32 | Cc1ccc(NS(=O)(=O)Cc2ccccc2)c(=O)n1CC(=O)NC1CCc2nn(C)cc2C1 (stereo unspecified) |
| 47 | Cc1ccc(NS(=O)(=O)Cc2ccccc2)c(=O)n1CC(=O)NCC1CCc2nn(C)cc2C1 (stereo unspecified) |

biological target: T1, Serine protease 1; assay: Inhibitory activity against Trypsin; outline: as §1

| Ki [µM] | SMILES |
| --- | --- |
| 807 | Cc1ccc(NS(=O)(=O)Cc2ccccc2)c(=O)n1CC(=O)NC1CCc2nn(C)cc2C1 (stereo unspecified) |
| 557 | Cc1ccc(NS(=O)(=O)Cc2ccccc2)c(=O)n1CC(=O)NCC1CCc2nn(C)cc2C1 (stereo unspecified) |
